The results in this text go back to article PMC9798254 (Protein Science : A Publication of the Protein Society, 2023).

Holding throughout (test): coupled photometric phosphate release assay
Common to all, as to type: biochemical, synthetic construct
What all share (conditions): 100 mM Tris/HCl pH 7.8, 5 mM MgCl2, 25°C

For one assay, the system named is Anc6. In short, it runs like this:
(§1)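 Ancestral enzyme expressed in E. coli BW25113 (0.5 mM IPTG, overnight at 20°C). Purified by Ni affinity chromatography and size exclusion in 50 mM Tris/HCl pH 7.5, 400 mM NaCl, 2 mM MgCl2. Phosphate release coupled with 0.5 mM inosine, 0.25 U/ml purine nucleoside phosphorylase and 2.5 U/ml xanthine oxidase, at varied substrate concentrations. Reaction started with enzyme. Km fitted to Michaelis–Menten from initial slopes.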

A further assay has as its system Anc7. An outline of the steps: as §1
Another assay has as its system Anc5. An outline of the steps: as §1

In the case of `N[C@H](COP(=O)(O)O)Cc1c[nH]cn1` [HolP], the results for the Km with Anc6, in the assay on Anc7 and in the assay on Anc5 were 59 ± 12 µM, 122 ± 31 µM and 698 ± 123 µM, respectively.
